Measured values as given in ChEMBL document CHEMBL3352597, “Heck products of parthenolide and melampomagnolide-B as anticancer modulators that modify cell cycle progression” (Eur J Med Chem, 2014).

Experiments:
Format in all cases: functional
[1] = system: CCRF-CEM; test: Anticancer activity against human CCRF-CEM cells
Procedure, shortened: (§1)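 NCI 60 human cancer cell line panel, multiple-dose testing at five concentrations (10^-4, 10^-5, 10^-6, 10^-7 and 10^-8 M). Dose-response curves plot cytotoxic effect against log10 of drug concentration for each cell line. GI50 is the molar concentration giving 50% growth inhibition; LC50 is the concentration killing 50% of cells.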

[2] = system: HL-60(TB); test: Anticancer activity against human HL-60(TB) cells; procedure, shortened: as §1
[3] = system: K562; test: Anticancer activity against human K562 cells; procedure, shortened: as §1
[4] = Anticancer activity against human MOLT4 cells; procedure, shortened: as §1
[5] = Anticancer activity against human RPMI8226 cells; procedure, shortened: as §1
[6] = system: SR; test: Anticancer activity against human SR cells
Procedure, shortened: (§2)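 NCI 60 human tumour cell line screen. A single-concentration pre-screen was run at 10^-5 M. Compounds selected from it were then tested at five concentrations, 10^-4 to 10^-8 M. Dose-response curves plotted cytotoxic effect against log10 of the drug concentration for each cell line. GI50 is the molar concentration giving 50% growth inhibition, and LC50 the concentration killing 50% of cells.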

[7] = system: A549; test: Anticancer activity against human A549 cells; procedure, shortened: as §1
[8] = system: HOP-62; test: Anticancer activity against human HOP62 cells; procedure, shortened: as §1
[9] = system: NCI-H226; test: Anticancer activity against human NCI-H226 cells; procedure, shortened: as §1
[10] = system: NCI-H23; test: Anticancer activity against human NCI-H23 cells; procedure, shortened: as §1
[11] = system: NCI-H322M; test: Anticancer activity against human NCI-H322M cells after 48 hrs; procedure, shortened: as §1
[12] = system: NCI-H460; test: Anticancer activity against human NCI-H460 cells; procedure, shortened: as §1
[13] = system: NCI-H522; test: Anticancer activity against human NCI-H522 cells; procedure, shortened: as §1
[14] = Anticancer activity against human COLO205 cells; procedure, shortened: as §1
[15] = Anticancer activity against human HCC2998 cells; procedure, shortened: as §1
[16] = Anticancer activity against human HCT116 cells; procedure, shortened: as §1
[17] = Anticancer activity against human HCT15 cells; procedure, shortened: as §1
[18] = system: HT-29; test: Anticancer activity against human HT-29 cells; procedure, shortened: as §1
[19] = system: KM12; test: Anticancer activity against human KM12 cells; procedure, shortened: as §1
[20] = system: SW-620; test: Anticancer activity against human SW620 cells; procedure, shortened: as §2
[21] = system: SF-268; test: Anticancer activity against human SF268 cells; procedure, shortened: as §1
[22] = Anticancer activity against human SF295 cells; procedure, shortened: as §1
[23] = Anticancer activity against human SF539 cells; procedure, shortened: as §1
[24] = system: SNB-19; test: Anticancer activity against human SNB19 cells; procedure, shortened: as §1
[25] = system: SNB-75; test: Anticancer activity against human SNB75 cells; procedure, shortened: as §2
[26] = system: U-251; test: Anticancer activity against human U251 cells; procedure, shortened: as §2
[27] = Anticancer activity against human LOXIMVI cells; conditions: LOX IMVI; procedure, shortened: as §1
[28] = system: Malme-3M; test: Anticancer activity against human MALME-3M cells; procedure, shortened: as §1
[29] = system: M14; test: Anticancer activity against human M14 cells; procedure, shortened: as §1
[30] = system: SK-MEL-28; test: Anticancer activity against human SK-MEL-28 cells; procedure, shortened: as §1
[31] = Anticancer activity against human UACC257 cells; procedure, shortened: as §2
[32] = Anticancer activity against human UACC62 cells; procedure, shortened: as §2
[33] = system: IGROV-1; test: Anticancer activity against human IGROV1 cells; procedure, shortened: as §1
[34] = Anticancer activity against human OVCAR3 cells; procedure, shortened: as §1
[35] = Anticancer activity against human OVCAR4 cells; procedure, shortened: as §1
[36] = Anticancer activity against human OVCAR5 cells; procedure, shortened: as §1
[37] = Anticancer activity against human OVCAR8 cells; procedure, shortened: as §1
[38] = Anticancer activity against human NCI-ADR-RES cells; procedure, shortened: as §1
[39] = Anticancer activity against human SKOV3 cells; procedure, shortened: as §1
[40] = system: 786-0; test: Anticancer activity against human 786-0 cells; procedure, shortened: as §1
[41] = system: A498; test: Anticancer activity against human A498 cells; procedure, shortened: as §1
[42] = system: CAKI-1; test: Anticancer activity against human CAKI-1 cells; procedure, shortened: as §1
[43] = Anticancer activity against human RXF393 cells; procedure, shortened: as §1
[44] = system: SN12C; test: Anticancer activity against human SN12C cells; procedure, shortened: as §1
[45] = system: TK-10; test: Anticancer activity against human TK10 cells; procedure, shortened: as §2
[46] = Anticancer activity against human UO31 cells; procedure, shortened: as §2
[47] = Anticancer activity against human PC3 cells; procedure, shortened: as §1
[48] = system: MCF7; test: Anticancer activity against human MCF7 cells; procedure, shortened: as §1
[49] = system: MDA-MB-231; test: Anticancer activity against human MDA-MB-231 cells; procedure, shortened: as §1
[50] = Anticancer activity against human Hs 578T cells; procedure, shortened: as §1
[51] = system: T47D; test: Anticancer activity against human T47D cells; procedure, shortened: as §2
[52] = system: MDA-MB-468; test: Anticancer activity against human MDA-MB-468 cells; procedure, shortened: as §1
[53] = read-out: LC50 (the source's name)

## C/C1=C\CC[C@@]2(C)O[C@@H]2[C@H]2OC(=O)/C(=C/c3ccsc3)[C@@H]2CC1
[1]
  GI50: 19.1 µM
[1]; [53]
  CC50: > 100 µM
[2]
  GI50: 21.7 µM
[2]; [53]
  CC50: 99.9 µM
[3]
  GI50: 25.2 µM
[3]; [53]
  CC50: > 100 µM
[4]; MOLT-4
  GI50: 25.7 µM
[4]; MOLT-4, read-out: LC50 (the source's name)
  CC50: > 100 µM
[5]; RPMI-8226
  GI50: 19.7 µM
[5]; RPMI-8226, read-out: LC50 (the source's name)
  CC50: > 100 µM
[6]
  GI50: 20.7 µM
[6]; [53]
  CC50: > 100 µM
[7]
  GI50: 29.8 µM
[7]; [53]
  CC50: > 100 µM
[8]
  GI50: 35.8 µM
[8]; [53]
  CC50: > 100 µM
[9]
  GI50: 30.2 µM
[9]; [53]
  CC50: > 100 µM
[10]
  GI50: 23 µM
[10]; [53]
  CC50: > 100 µM
[11]
  GI50: 44.7 µM
[11]; [53]
  CC50: > 100 µM
[12]
  GI50: 29.3 µM
[12]; [53]
  CC50: > 100 µM
[13]
  GI50: 5.44 µM
[13]; [53]
  CC50: 59.7 µM
[14]; COLO 205
  GI50: 22.6 µM
[14]; COLO 205, read-out: LC50 (the source's name)
  CC50: 90.9 µM
[15]; HCC 2998
  GI50: 33.8 µM
[15]; HCC 2998, read-out: LC50 (the source's name)
  CC50: > 100 µM
[16]; HCT-116
  GI50: 28.3 µM
[16]; HCT-116, read-out: LC50 (the source's name)
  CC50: > 100 µM
[17]; HCT-15
  GI50: 22.6 µM
[17]; HCT-15, read-out: LC50 (the source's name)
  CC50: > 100 µM
[18]
  GI50: 27 µM
[18]; [53]
  CC50: > 100 µM
[19]
  GI50: 20.4 µM
[19]; [53]
  CC50: 86.7 µM
[20]
  GI50: 22.9 µM
[20]; [53]
  CC50: > 100 µM
[21]
  GI50: 21.3 µM
[21]; [53]
  CC50: > 100 µM
[22]; SF-295
  GI50: 28.5 µM
[22]; SF-295, read-out: LC50 (the source's name)
  CC50: > 100 µM
[23]; SF-539
  GI50: 16.1 µM
[23]; SF-539, read-out: LC50 (the source's name)
  CC50: 62.2 µM
[24]
  GI50: 47.6 µM
[24]; [53]
  CC50: > 100 µM
[25]
  GI50: 21.5 µM
[25]; [53]
  CC50: > 100 µM
[26]
  GI50: 21.7 µM
[26]; [53]
  CC50: > 100 µM
[27]
  GI50: 18 µM
[27]; [53]
  CC50: 71.2 µM
[28]
  GI50: 22.5 µM
[28]; [53]
  CC50: > 100 µM
[29]
  GI50: 20.5 µM
[29]; [53]
  CC50: > 100 µM
[30]
  GI50: 29.4 µM
[30]; [53]
  CC50: > 100 µM
[31]; UACC-257
  GI50: 16.6 µM
[31]; UACC-257, read-out: LC50 (the source's name)
  CC50: > 100 µM
[32]; UACC-62
  GI50: 13.8 µM
[32]; UACC-62, read-out: LC50 (the source's name)
  CC50: 76.6 µM
[33]
  GI50: 27.9 µM
[33]; [53]
  CC50: > 100 µM
[34]; OVCAR-3
  GI50: 20.5 µM
[34]; OVCAR-3, read-out: LC50 (the source's name)
  CC50: > 100 µM
[35]; OVCAR-4
  GI50: 24.3 µM
[35]; OVCAR-4, read-out: LC50 (the source's name)
  CC50: > 100 µM
[36]; OVCAR-5
  GI50: 48.1 µM
[36]; OVCAR-5, read-out: LC50 (the source's name)
  CC50: > 100 µM
[37]; OVCAR-8
  GI50: 26.9 µM
[37]; OVCAR-8, read-out: LC50 (the source's name)
  CC50: > 100 µM
[38]
  GI50: 23.6 µM
[38]; [53]
  CC50: > 100 µM
[39]; SK-OV-3
  GI50: 44.9 µM
[39]; SK-OV-3, read-out: LC50 (the source's name)
  CC50: > 100 µM
[40]
  GI50: 35.7 µM
[40]; [53]
  CC50: > 100 µM
[41]
  GI50: 17.5 µM
[41]; [53]
  CC50: > 100 µM
[42]
  GI50: 30.9 µM
[42]; [53]
  CC50: > 100 µM
[43]; RXF 393
  GI50: 18.1 µM
[43]; RXF 393, read-out: LC50 (the source's name)
  CC50: > 100 µM
[44]
  GI50: 25.8 µM
[44]; [53]
  CC50: > 100 µM
[45]
  GI50: 34.7 µM
[45]; [53]
  CC50: > 100 µM
[46]; UO-31
  GI50: 27.3 µM
[46]; UO-31, read-out: LC50 (the source's name)
  CC50: > 100 µM
[47]; PC-3
  GI50: 22.7 µM
[47]; PC-3, read-out: LC50 (the source's name)
  CC50: > 100 µM
[48]
  GI50: 20 µM
[48]; [53]
  CC50: > 100 µM
[49]
  GI50: 16 µM
  LC50 (concentration killing 50% of cells): 81.8 µM
[50]
  GI50: 21.5 µM
[50]; [53]
  CC50: > 100 µM
[51]
  GI50: 29.5 µM
[51]; [53]
  CC50: > 100 µM
[52]
  GI50: 17.7 µM
  LC50 (concentration killing 50% of cells): > 100 µM
